Shown are actives, neighbours in structure and some others; about 3% of the full set was active somewhere.
M4 ag – human M4 muscarinic receptor agonists, primary screen, CHO-K1 cells, Fluo-8 calcium fluorescence. AID 624127, 2012. activation, % at 3 µM. Muscarinic acetylcholine receptor M4 (Homo sapiens), P08173. 360,000 tested, 0.14% active. CHO-K1 hM4/Gqi5; vehicle 0%, full acetylcholine response 100%;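 active means activation above the run mean over all test wells plus 3 SD, cut at about 32% in these data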;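 further: peak over basal fluorescence ratio per well then scaled between controls; 0% = DMSO wells and 100% = acetylcholine at EC100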
Target sequence (P08173 whole entry, looked up): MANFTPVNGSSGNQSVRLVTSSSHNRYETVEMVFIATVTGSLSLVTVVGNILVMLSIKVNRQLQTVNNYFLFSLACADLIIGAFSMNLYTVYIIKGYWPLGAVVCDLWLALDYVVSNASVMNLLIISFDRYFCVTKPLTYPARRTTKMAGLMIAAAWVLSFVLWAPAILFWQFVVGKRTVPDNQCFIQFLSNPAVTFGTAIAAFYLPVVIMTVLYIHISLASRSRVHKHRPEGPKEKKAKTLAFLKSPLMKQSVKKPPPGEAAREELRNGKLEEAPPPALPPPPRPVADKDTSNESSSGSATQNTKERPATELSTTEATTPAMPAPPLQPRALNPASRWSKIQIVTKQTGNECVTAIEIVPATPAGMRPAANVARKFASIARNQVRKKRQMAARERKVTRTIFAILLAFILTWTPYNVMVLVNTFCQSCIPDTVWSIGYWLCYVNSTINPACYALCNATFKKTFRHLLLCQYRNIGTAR
CHRM4 antagonist – human M4 muscarinic receptor antagonists, primary screen, CHO cells, Fluo-8 calcium fluorescence. CHO-hM4 cells, ACh EC80. inhibition, % at 3 µM. 360,000 tested, 0.73% active. AID 624125, 2012;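 active means inhibition above its plate's cutoff, the mean inhibition of sample wells plus 3 SD, cut at about 27% in these data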;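 further: 0% = acetylcholine EC80 with DMSO and 100% = DMSO without agonist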
TAAR1 antag – human TAAR1 antagonists, primary screen, Fluo-8 calcium fluorescence, CHO RD-HGA16 cells; Trace amine-associated receptor 1 (Homo sapiens), Q96RJ0; antagonist; inhibition, % at 3 µM; 360,000 tested, 1.5% active; AID 624466, 2012;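 active means inhibition above a per-plate cutoff, the mean inhibition of test compounds on that plate plus 3 SD, cut at about 49% in these data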;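 further: 0% = DMSO plus EC80 beta-PEA response and 100% = DMSO alone without agonist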
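Test system – hTAAR1-expressing CHO RD-HGA16 cells, Gα16-coupled · Reagent – β-PEA at EC80 concentration, post-compound challenge · Compound dosing – 3 µM, single point · Timing – 140 s kinetic read after compound, 140 s after agonist · Detection – Fluo-8 intracellular calcium dye fluorescence, real-time kinetic reads · Control set – DMSO and EC80 PEA controls · Repeats – n of 1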
TAAR1 agonist – human TAAR1 agonists, primary screen, Fluo-8 calcium fluorescence, CHO RD-HGA16 cells. vehicle wells 0%, saturating PEA agonist 100%. activation, % at 3 µM. 360,000 tested, 0.99% active. AID 624467, 2012;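 active means activation above the mean activation of all test compounds in the run plus 3 SD, cut at about 38% in these data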
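test system = CHO RD-HGA16 cells carrying human TAAR1 plus Gα16 | schedule = 17-24 h seeding, 75 min 37 °C dye, 30 min RT | compound dosing = 3 µM single concentration | control set = DMSO and PEA EC100 | replicates = n 1 | signal = Fluo-8 fluorescence, 5 s baseline then 140 s kinetic read | measure = percent activation vs PEA EC100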
M4 PAM – human M4 muscarinic receptor positive allosteric modulators, primary screen, CHO-K1 cells, Fluo-8 calcium fluorescence; activation, % at 3 µM; 360,000 tested, 0.4% active; CHO-K1 hM4/Gqi5, ACh EC20; 0% = ACh EC20, 100% = maximal ACh; Muscarinic acetylcholine receptor M4 (Homo sapiens), P08173;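 active means activation above its plate's cutoff, the mean activation of sample wells plus 3 SD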
TAAR1 ag confirm – human TAAR1 agonists, retest of hits, confirmation, Fluo-8 calcium fluorescence, CHO RD-HGA16 cells | shares compounds with TAAR1 agonist | scaled: DMSO 0%, maximal phenethylamine 100% | 2,400 tested, 82% active | activation, % at 3 µM;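 active means activation above a cutoff set at the run's mean compound activation plus 3 SD, cut at about 39% in these data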
Ga16 nonsel ag – nonselective calcium mobilization agonists, CHO-Ga16 cells, counter-screen for hTAAR1 agonist project, cell-based, fluorescence, CHO-Ga16 parental line | shares compounds with TAAR1 agonist | 2,400 tested, 50% active | Fluo-8 calcium fluorescence; normalized to maximal ATP response, DMSO zero | AID 651787, 2012 | activation, % at 3 µM;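 active means activation above the run cutoff, the mean activation over all tested wells plus 3 SD, cut at about 12% in these data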;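 further: 0% = DMSO wells and 100% = maximal ATP response on the peak over basal ratio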
TAAR1 desens – TAAR1 desensitization by agonist hits, confirmation, counter-screen for TAAR1 agonist project, cell-based, fluorescence, tachyphylaxis | AID 651951, 2012 | 2,400 tested, 46% active | CHO RD-HGA16 hTAAR1, Fluo-8 calcium, beta-PEA response inhibition | shares compounds with TAAR1 agonist | inhibition, % at 3 µM;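 active means inhibition above the run cutoff, the mean inhibition of all test compounds plus 3 SD, cut at about 49% in these data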;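 further: beta-PEA stimulus applied at its EC80; loss of beta-PEA calcium signal after compound pretreatment read as receptor desensitization; 0% = DMSO with beta-PEA at EC80 and 100% = DMSO alone without agonist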
Ga16 antag count – inhibition of ATP-evoked calcium response in CHO-Ga16 cells, counter-screen for TAAR1 agonist project, cell-based, fluorescence. CHO-Ga16 ATP-induced calcium, Fluo-8 fluorescence. inhibition, % at 3 µM. AID 651952, 2012. 2,400 tested, 39% active. shares compounds with TAAR1 agonist;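 active means inhibition above the plate's mean compound inhibition plus 3 SD, computed per plate, cut at about 22% in these data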;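 further: 0% = EC80 ATP with DMSO and 100% = DMSO wells without ATP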
The depositor's hits bear a star; nt = no result shown.

SMILES	M4 ag	CHRM4 antagonist	TAAR1 antag	TAAR1 agonist	M4 PAM	TAAR1 ag confirm	Ga16 nonsel ag	TAAR1 desens	Ga16 antag count
O=S(=O)(c1ccc2ccccc2c1)N1Cc2cc(Br)ccc2-n2nncc2C1	nt	nt	-15	0	nt	nt	nt	nt	nt
COc1ccc(C(c2nnnn2-c2c(C)cccc2C)N2CCC(n3c(=O)[nH]c4ccccc43)CC2)cc1 (stereo not given)	-1	-18	-31	3	10	nt	nt	nt	nt
COc1cc(OC)c(OC)cc1CNCCc1ccc(OC)c(OC)c1	0	0	-34	4	12	nt	nt	nt	nt
CCOc1ccc(NC(=O)c2c(C)nn(Cc3ccccc3)c2Cl)cc1	0	7	64*	54*	-2	79*	43*	76*	46*
Cc1cccc(C)c1-n1nnnc1C(c1cc2ccccc2o1)N1CCC(n2c(=O)[nH]c3ccccc32)CC1 (stereo not given)	2	-1	37	0	-10	nt	nt	nt	nt
CCCCC(CC)CNCC(O)c1ccccc1 (stereo not given)	3	5	5	53*	-2	64*	5	28	4
C=CC12CN(C)C3C4COC(CC41)C1(C(=O)Nc4ccccc41)C32 (stereo not given)	0	5	-18	3	2	nt	nt	nt	nt
CCOC(=O)c1cc2cc(OC)ccc2n1C1CCN(Cc2ccccc2)CC1	-2	-16	-16	-1	0	nt	nt	nt	nt
OC1CN2CCC(O)C2C(O)C1O (stereo not given)	nt	nt	-9	1	nt	nt	nt	nt	nt
COc1ccc(-n2nnnc2C(c2ccnc3ccccc23)N2CCC(n3c(=O)[nH]c4ccccc43)CC2)cc1 (stereo not given)	11	10	18	17	-9	nt	nt	nt	nt
CCOC(=O)c1c(-n2c(C)cc(C=C3C(=O)NC(=O)NC3=O)c2C)sc2c1CCCC2	-1	7	35	47*	-9	53*	28*	44	38*
CC[C@]12CCN(CC3(O)CC3)[C@H](Cc3ccc(O)cc31)C2(C)C	nt	nt	14	3	nt	nt	nt	nt	nt
BrCCc1ccccc1	1	-5	-15	3	5	nt	nt	nt	nt
O=C(NCCN1CCC2(CC1)C(=O)NCN2c1ccccc1)c1ccc(F)c(F)c1	nt	nt	103*	110*	nt	102*	67*	104*	87*
O=C(c1cccc(Cl)c1)C1CCCN(Cc2cccc3cnccc23)C1 (stereo not given)	5	12	-5	2	-20	nt	nt	nt	nt
CCCCCN1C(=O)c2cc(OC)ccc2[C@@]2(C(=O)OCC)Cc3cc(Cl)ccc3[C@@H]12	-1	14	4	4	17	nt	nt	nt	nt
O=[N+]([O-])c1ccc(CNCCc2ccccc2)cc1	2	-16	-7	65*	6	64*	2	27	9
C[N+]1(C)C2CCC1CC(OC(=O)c1ccccc1)C2 (stereo not given)	0	-3	-3	-1	-23	nt	nt	nt	nt
COc1cc(OC)c(OC)cc1CNCCc1cccc(F)c1	1	8	35	79*	6	78*	12*	36	2
CCc1ccc(NC(=O)C(C)OC(=O)c2c(C)nn(Cc3ccccc3)c2Cl)cc1 (stereo not given)	0	9	6	7	-7	nt	nt	nt	nt
Oc1ccccc1CN(CCc1ccccc1)Cc1ccccc1	-1	1	32	49*	-10	75*	16*	89*	14
O=C(C[N+]12CCC(CC1)C(OC(=O)c1ccccc1)C2)c1ccc([N+](=O)[O-])cc1 (stereo not given)	0	13	-12	5	-21	nt	nt	nt	nt
O=C(NCCN1CCC2(CC1)C(=O)NCN2c1ccccc1)c1cccc(F)c1	nt	nt	74*	60*	nt	39*	21*	54*	31*
CN1/C(=C\C=C2C(=O)NC(=S)NC2=O)C(C)(C)c2ccccc21	23	15	95*	308*	-14	191*	208*	90*	92*
COc1cccc(C(c2nnnn2Cc2ccccc2)N2CCC(n3c(=O)[nH]c4ccccc43)CC2)c1OC (stereo not given)	9	26	43	12	-11	nt	nt	nt	nt
SMILES	M4 ag	CHRM4 antagonist	TAAR1 antag	TAAR1 agonist	M4 PAM	TAAR1 ag confirm	Ga16 nonsel ag	TAAR1 desens	Ga16 antag count
O=C(O)c1cc(S(=O)(=O)N2CC3CC(C2)c2cccc(=O)n2C3)ccc1F (stereo not given)	nt	nt	-20	2	nt	nt	nt	nt	nt
c1ccc(Cc2cnc(N3CCNCC3)nc2)cc1	nt	nt	-18	45*	nt	58*	0	19	5
Clc1ccc(CCNCc2ccncc2)c(Cl)c1	3	-1	52*	74*	-6	89*	5	71*	1
CCOc1ccc([N+](=O)[O-])cc1CNCCc1ccccc1	0	4	27	52*	-8	66*	2	51*	18
CC(C)(C)c1cc(O)ccc1O	nt	nt	-12	4	nt	nt	nt	nt	nt
O=[N+]([O-])c1ccc(NCc2ccccc2)c2nonc12	nt	nt	107*	954*	nt	496*	650*	105*	103*
CC1(C)OC(c2ccccc2)=C/C(=C/C=C2C(=O)NC(=S)NC2=O)O1	nt	nt	109*	111*	nt	79*	72*	105*	100*
O=c1cc(C(F)(F)F)c2cc3c4c(c2o1)CCCN4CCC3	86*	45*	95*	195*	-16	89*	112*	70*	75*

Screening data deposited in PubChem by The Scripps Research Institute Molecular Screening Center.
